# Source: PubChem (The Scripps Research Institute Molecular Screening Center)
# Sampled rows, rich in hits. Any-hit rate of the full collection: about 2.2%.
# HTRA1 inhibitor – inhibitors of human serine peptidase HTRA1; recombinant HTRA1, FP-rhodamine activity-based probe, fluorescence polarization; 340,000 compounds, 0.5% hits; Q92743; inhibition, % at 5.96 µM; in the data active = inhibition above about 36%;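 note: 0% = enzyme with DMSO and 100% = wells lacking enzyme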
# ABHD4 inh – ABHD4 (mouse) inhibition, primary FP screen; Q8VD66; purified mABHD4, FP-Rh probe fluorescence polarization; inhibition, % at 8.92 µM; 370,000 compounds, 0.54% hits; AID 720543;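 active = inhibition exceeding the mean over every tested compound plus 3 SD, cut at about 30% in these data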;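 note: 0% = plate median of compound wells and 100% = S159A mutant with DMSO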
# Target sequence (Q8VD66 whole entry, looked up): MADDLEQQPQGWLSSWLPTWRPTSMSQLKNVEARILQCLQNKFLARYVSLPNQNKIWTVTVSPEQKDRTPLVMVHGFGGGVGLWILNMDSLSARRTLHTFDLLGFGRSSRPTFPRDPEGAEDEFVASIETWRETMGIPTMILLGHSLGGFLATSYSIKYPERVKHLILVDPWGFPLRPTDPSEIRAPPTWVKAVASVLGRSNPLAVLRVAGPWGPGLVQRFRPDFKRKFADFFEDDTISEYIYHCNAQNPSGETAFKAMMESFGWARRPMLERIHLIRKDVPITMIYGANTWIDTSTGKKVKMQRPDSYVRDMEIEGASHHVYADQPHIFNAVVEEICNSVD
#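 Doses – 8.92 µM, single dose · Material – wild-type mouse ABHD4 protein · Replication – single well per compound (singlicate) · Measure – percent inhibition of probe binding, normalized to plate controls · Schedule – 45 min compound pre-incubation plus 60 min probe step, 25 °C · Detection – fluorescence polarization with parallel and perpendicular emission, 525/598 nm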
# SIAE primary – inhibitors of human sialic acid acetylesterase SIAE; Q9HAT2; SIAE FP-Rh probe binding, fluorescence polarization; inhibition, % at 9.66 µM; 370,000 compounds, 0.69% hits; AID 1053197;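 active = inhibition above a cutoff: mean of compounds within the control limits plus 3 SD of those, cut at about 17% in these data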;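 note: 0% = plate median of compound wells and 100% = probe without SIAE protein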
# LEDGF integ inh – blocks HIV-1 LEDGF/p75-dependent DNA integration; TR-FRET IN-LEDGF/p75 DNA integration, Eu/Cy5; inhibition, % at 3.7 µM; 370,000 compounds, 0.64% hits;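 active = inhibition above the screen-wide mean plus 3 SD, cut at about 13% in these data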;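 note: signal is the Cy5 over europium emission ratio at 671 and 618 nm; 0% = plate median of compound wells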
# TCR CD3 inh – human TCR-CD3 binding inhibition; TAMRA-labeled TCR probe fluorescence, biochemical; inhibition, % at 9.4 µM; 360,000 compounds, 0.37% hits; in the data active = inhibition above about 19%;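 note: recombinant mutant TCR 2C K166C tagged with TAMRA read by polarization; 0% = receptor in buffer alone and 100% = receptor with positive control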
# TDP2 absorb – blocks human TDP2 phosphodiesterase activity. O95551. recombinant TDP2, T5PNP hydrolysis, p-nitrophenol absorbance 415 nm. inhibition, % at 12.8 µM. 370,000 compounds, 0.34% hits. AID 720702;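 active = inhibition above the mean of all tested compounds plus 3 SD, set per campaign, cut at about 25% in these data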;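 note: 0% = DMSO with enzyme and 100% = buffer with substrate but no TDP2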
# Target sequence (O95551 whole entry, looked up): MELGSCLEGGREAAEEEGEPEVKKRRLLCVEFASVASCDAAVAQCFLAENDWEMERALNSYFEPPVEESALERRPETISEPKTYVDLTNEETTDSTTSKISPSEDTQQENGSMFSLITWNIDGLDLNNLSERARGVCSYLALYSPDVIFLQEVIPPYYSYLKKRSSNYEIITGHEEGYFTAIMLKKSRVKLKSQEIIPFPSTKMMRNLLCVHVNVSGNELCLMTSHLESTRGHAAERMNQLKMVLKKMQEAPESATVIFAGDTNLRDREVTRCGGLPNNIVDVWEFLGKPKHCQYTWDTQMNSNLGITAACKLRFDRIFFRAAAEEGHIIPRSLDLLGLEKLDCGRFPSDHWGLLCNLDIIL
#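 Material: recombinant human TDP2; quantity: TDP2 enzyme at 120 nM final; medium: Tris-HCl pH 7.5 with MgCl2; compound: single concentration, 12.8 µM nominal, with 1% DMSO; incubation: 2 h enzyme incubation at 37 °C; signal: epi absorbance; measure: percent inhibition; benchmarks: high control without enzyme, low control DMSO plus TDP2; repeats: singlicate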
# SIAE confirm – confirmation of human SIAE inhibitors | inhibition, % at 9.66 µM | shares compounds with SIAE primary | SIAE FP-Rh activity-based probe, fluorescence polarization | 2,300 compounds, 13% hits;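 active = mean inhibition of the replicates above the hit cutoff set in the primary screen, cut at about 17% in these data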;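 note: 0% = SIAE with DMSO and probe and 100% = probe without SIAE; inhibitors lower polarization as more probe stays unbound to SIAE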
# An asterisk follows results filed as active; . = no result given.
SMILES,HTRA1 inhibitor,ABHD4 inh,SIAE primary,LEDGF integ inh,TCR CD3 inh,TDP2 absorb,SIAE confirm
Cc1cccc(NC(=O)CNC(=O)c2ccc3nc[nH]c3c2)c1C,3.9,13.9,4.8,-4.7,-6.9,11.7,.
CC(C)c1ccc(NC2CCCN(C(=O)CN3C(=O)CSC3=O)C2)cc1 (configuration not stated),-0.1,-2.6,17.4*,-1.9,-4.4,-13.5,-0.8
COC(=O)[C@]12C[C@H](CC(=O)NCc3ccc(OC)c(OC)c3)C(=O)N(Cc3ccco3)C1=C[C@H](C(C)(C)C)O[C@@H]2C,.,0.6,3.4,-1.2,.,1.1,.
CCN(CC)CCCN(C(=O)c1ccc(F)cc1)c1nc(-c2ccc(OC)cc2)cs1,-1.8,1.5,23.6*,2.1,-0.3,-5.2,3.9
O=C(NCC1CCCCC1)c1cc(S(=O)(=O)N2CCOCC2)ccc1F,6.1,1.7,78.8*,-7.7,-3.1,3.1,-2.1
CCNC(=O)C1(C)CCCN1C(=O)c1ccc(-c2ccccc2)cc1 (configuration not stated),.,-1.9,-4.9,0.0,-1.2,-1.7,.
CCc1c(Cc2cccc(F)c2)ncn1CCc1ccccc1OC,.,5.1,-0.5,6.1,5.5,2.6,.
COc1ccc(C2Nc3cccc4cccc(c34)N2)cc1,3.6,2.2,25.3*,-0.3,-0.9,0.8,11.4
COc1ccc2nc3n(c(=O)c2c1)-c1ncccc1C(=O)NC3C (configuration not stated),5.6,-2.7,-6.2,2.1,2.6,-5.7,.
O=C(O)CCc1nn2c3ccccc3n(CC(=O)O)c2nc1=O,0.7,-1.8,29.8*,-1.9,1.8,6.5,-2.0
Cc1csc(=O)n1CCC(=O)OCC(=O)Nc1ccc(S(N)(=O)=O)cc1,3.9,5.1,2.0,-5.9,-8.9,4.6,.
N#CC1=C2N=C(N)c3ccccc3N2C2=C(C(=O)CCC2)C1c1ccc(F)cc1 (configuration not stated),-5.2,7.6,3.4,-3.5,-2.6,-4.3,.
O=C(NCC1CCCO1)c1nnc(Cc2ccc(F)cc2)o1 (configuration not stated),-2.7,-1.6,18.0*,7.8,-1.6,-1.7,-4.8
CCOC(=O)N1CCN(C(=O)CSc2ncccn2)CC1,4.6,3.3,18.9*,-0.9,3.3,-2.1,0.2
C[C@H](CO)N1C[C@H](C)[C@@H](CN(C)S(=O)(=O)c2ccccc2)Oc2ccc(NC(=O)Nc3ccc4c(c3)OCO4)cc2C1=O,7.7,4.6,19.3*,-1.3,7.6,12.1,1.6
COc1ccc(CCNC2CC(=O)N(CCc3ccccc3)C2=O)cc1 (configuration not stated),0.3,-2.2,0.7,-3.4,-0.4,-7.8,.
NC(=O)c1ncn([C@@H]2O[C@H](C(=O)N3CCCN(Cc4ccccc4F)CC3)[C@@H](O)[C@H]2O)n1,.,-0.1,80.5*,0.0,5.8,1.3,87.8*
C/C(=N\NC(=O)c1ccccc1O)c1ccc(NC(=O)Cc2ccccc2)cc1,10.6,1.9,17.6*,-0.1,6.1,-1.9,0.3
COc1ccc(-n2c(C)cc(/C=C/c3nc(O)c([N+](=O)[O-])c(=O)[nH]3)c2C)cc1,.,8.0,5.4,3.3,5.9,8.2,.
Cc1c(Cl)cccc1NC(=O)CNC(=O)C1CC(=O)N(C2CCCC2)C1 (configuration not stated),4.7,-5.6,21.1*,2.6,-4.0,-1.6,0.1
O=C(COC(=O)c1ccc([N+](=O)[O-])s1)NC(=O)NCc1ccccc1,22.5,4.1,-2.7,0.3,-0.8,21.4,.
Cc1c(C(=O)N2CCN(CCc3ccccn3)CC2)oc2ccc(F)cc12,3.7,0.4,-4.2,-3.1,-0.2,2.4,.
CCOC(=O)C1CN(S(C)(=O)=O)c2cc(CC(=O)OC)ccc2O1 (configuration not stated),0.5,3.6,28.6*,0.2,5.5,-3.9,5.3
COc1c(S(=O)(=O)N2CCN(C(=O)c3ccco3)CC2)ccc(Cl)c1Cl,-0.4,-2.9,73.0*,1.4,6.5,12.2,1.6
O=Cc1cscc1[B-](F)(F)F,.,9.3,-0.6,1.5,0.0,2.5,.
SMILES,HTRA1 inhibitor,ABHD4 inh,SIAE primary,LEDGF integ inh,TCR CD3 inh,TDP2 absorb,SIAE confirm
COc1ccc(NC(=O)Nc2ccccc2C(=O)N2CCCC2)cc1OC,.,4.2,1.8,-0.1,.,0.6,.
CCOc1ccc(S(=O)(=O)NCCC(=O)OCN2C(=O)c3ccccc3C2=O)cc1,5.8,4.8,17.9*,0.4,-3.9,0.3,1.6
C[C@H]1[C@@H]2C[C@@]3(O[C@H](c4ccccn4)N=C3C[C@@H]1c1ccccc1)N(Cc1ccncc1)C2=O,.,5.9,2.6,-0.6,-6.1,-3.3,.
Cc1cc(-c2n[nH]c(=S)n2N=Cc2ccc(OCc3ccccc3)cc2)n[nH]1,.,4.9,13.8,1.6,.,3.2,.
CCn1c(=O)n(CC)c2cc(N3CCCC3)c(NC(=O)c3ccc(F)cc3)cc21,2.3,8.5,18.2*,0.3,1.4,-7.3,2.9
Nc1[nH]c(C(=O)c2ccc(Br)cc2)c(-c2ccc(Cl)cc2Cl)c1C(=O)NCCc1c[nH]c2ccccc12,.,16.1,12.8,-0.5,-10.8,7.3,.
CC1(C)C(=O)Nc2ccccc2N1C(=O)CSc1ncccn1,-1.9,-2.8,4.7,4.1,-1.1,7.0,.
CCOC(=O)CC1=C(C(=O)OCC)C(c2cccnc2)C(C#N)=C(N)O1 (configuration not stated),-1.8,2.8,17.3*,2.1,-1.4,13.1,-0.8
COC(=O)CCCCCc1ccc(C(C)=O)s1,3.5,1.1,17.5*,-1.0,3.4,-1.1,6.4
Cn1cnc2c(cnn2-c2ccccc2)c1=O,-3.8,-2.9,0.0,-1.1,3.7,-8.9,.
Cc1ccc(NC(=O)CN2C(=O)N/C(=C/c3cc(C)n(-c4ccc(C(=O)O)cc4)c3C)C2=O)cc1,-11.0,-1.6,-1.0,7.4,5.1,8.0,.
COc1cccc(C(=O)NCC(c2ccc3c(c2)OCO3)N2CCN(c3ccc(F)cc3)CC2)c1 (configuration not stated),-33.3,0.8,3.1,-3.1,1.1,-8.9,.
CC1CCN(S(=O)(=O)c2ccc(F)c(C(=O)O)c2)CC1,-6.1,-0.7,24.5*,-3.8,-0.6,-0.7,0.5
COc1ccc(S(=O)(=O)Nc2c(NC3CCCCC3)c3ccccc3oc2=O)cc1Cl,-26.5,-5.5,9.7,-2.3,1.4,-19.7,.
COc1ccc(N=Nc2nc3ccc(Br)cc3n2C)cc1,12.5,5.7,18.3*,7.2,13.0,-5.5,0.2
O=C(NN=Cc1ccc(N2CCOCC2)s1)c1ccc([N+](=O)[O-])cc1,24.9,12.7,23.7*,-5.8,1.5,-11.4,1.3
Cc1cc2oc(C(=O)N3CCN(CCc4ccccn4)CC3)c(C)c2cc1C,0.7,-0.8,23.9*,0.2,-2.2,1.7,4.9
Cc1c(C(=O)N/N=C/c2ccc(-c3ccccc3[N+](=O)[O-])o2)sc(N)c1C#N,24.5,22.1,26.4*,2.7,3.9,19.0,5.8
N#CC(=C1C=C(Br)C(=NO)C=C1Cl)c1cccc2ccccc12,-4.1,-0.2,17.8*,5.9,-0.4,-4.2,13.4
